This is an account of results in PubChem BioAssay AID504417 (Johns Hopkins Ion Channel Center, 2011).

Calls of active or inactive are those of the source.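 How the source made its calls: active means potentiation or inhibition of the KCNQ1 potassium channel at any tested concentration, with a dose response curve obtained; inactive means no effect at any concentration, or no dose response.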

In the assay the target is Potassium voltage-gated channel subfamily KQT member 1 (Homo sapiens) (UniProt P51787). Briefly: KCNQ1 channel modulation, potentiation or inhibition, dose response, selectivity assay for KCNQ2 activator project, thallium flux, KCNQ1-expressing cells (AID 504417). A digest of the protocol: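 Probe or stimulus: potassium sulfate plus thallium sulfate stimulus, 12.5 mM each in 5x stock / System: CHO cells expressing the KCNQ1 potassium channel / Detection: kinetic FluxOR thallium-flux fluorescence, 10 s baseline plus 110 s post-stimulus / Times: FluxOR dye loading 90 min, compound exposure 20 min, room temperature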
Potassium voltage-gated channel subfamily KQT member 1 (Homo sapiens), sequence (P51787 whole entry, looked up): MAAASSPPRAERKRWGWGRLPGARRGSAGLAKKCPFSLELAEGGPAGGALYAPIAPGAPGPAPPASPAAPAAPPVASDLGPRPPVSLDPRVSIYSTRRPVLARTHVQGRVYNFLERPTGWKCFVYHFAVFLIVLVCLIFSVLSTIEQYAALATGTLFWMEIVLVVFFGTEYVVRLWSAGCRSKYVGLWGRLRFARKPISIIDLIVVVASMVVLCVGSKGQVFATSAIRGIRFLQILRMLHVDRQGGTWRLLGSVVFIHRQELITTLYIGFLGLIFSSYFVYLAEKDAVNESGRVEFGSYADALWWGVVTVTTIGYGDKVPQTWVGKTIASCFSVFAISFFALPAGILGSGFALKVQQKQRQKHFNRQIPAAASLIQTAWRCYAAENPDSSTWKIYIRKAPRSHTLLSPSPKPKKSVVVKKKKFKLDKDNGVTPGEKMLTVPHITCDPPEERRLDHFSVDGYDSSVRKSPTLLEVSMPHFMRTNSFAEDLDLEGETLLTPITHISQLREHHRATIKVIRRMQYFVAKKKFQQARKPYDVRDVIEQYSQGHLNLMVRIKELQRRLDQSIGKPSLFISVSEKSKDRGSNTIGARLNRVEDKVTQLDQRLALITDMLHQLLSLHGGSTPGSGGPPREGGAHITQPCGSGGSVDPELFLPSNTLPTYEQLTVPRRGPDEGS

On to `CCCCC(=O)Nc1c(C)cc(C)cc1Cl`, for which the outcome was inactive.
For the molecule `Cc1ccc(C)c(NC(=O)C2CC3CCC2C3)c1` (stereo not given), the outcome was inactive.
Consider `Cc1cccc(C)c1NC(=O)C1CC2CCC1C2` (stereo not given), for which the outcome was inactive.
As for `Cc1cc(C)c(NC(=O)CC(C)(C)C)c(Cl)c1`, the outcome was inactive.
Take `Cc1cc(C)c(NC(=O)C2CC3CCC2C3)c(C)c1` (stereo not given): the outcome was inactive.
